pIC50, pKd: −log10 of the molar value. The source made the active and inactive calls. No cut-off for these calls is given here.
How the values were obtained:
[1] = molecular target: Tyrosine-protein kinase ABL1 (Homo sapiens, UniProt P00519, T315I); assay: Binding affinity to phosphorylated ABL1 T315I mutant (unknown origin) after 1 hr
[2] = Cytotoxicity against mouse BA/F3 cells expressing BCR-ABL E355G mutant assessed as growth inhibition after 72 hrs by CCK-8 assay; conditions: BaF3, 72 h
Cytochrome P450 3A4 = Cytochrome P450 3A4 (Homo sapiens, UniProt P08684); assay: Inhibition of human recombinant CYP3A4 at 30 uM after 30 mins; format: ADME; conditions: recombinant enzyme, 0.5 h
Sequence of Cytochrome P450 3A4 (P08684 whole entry): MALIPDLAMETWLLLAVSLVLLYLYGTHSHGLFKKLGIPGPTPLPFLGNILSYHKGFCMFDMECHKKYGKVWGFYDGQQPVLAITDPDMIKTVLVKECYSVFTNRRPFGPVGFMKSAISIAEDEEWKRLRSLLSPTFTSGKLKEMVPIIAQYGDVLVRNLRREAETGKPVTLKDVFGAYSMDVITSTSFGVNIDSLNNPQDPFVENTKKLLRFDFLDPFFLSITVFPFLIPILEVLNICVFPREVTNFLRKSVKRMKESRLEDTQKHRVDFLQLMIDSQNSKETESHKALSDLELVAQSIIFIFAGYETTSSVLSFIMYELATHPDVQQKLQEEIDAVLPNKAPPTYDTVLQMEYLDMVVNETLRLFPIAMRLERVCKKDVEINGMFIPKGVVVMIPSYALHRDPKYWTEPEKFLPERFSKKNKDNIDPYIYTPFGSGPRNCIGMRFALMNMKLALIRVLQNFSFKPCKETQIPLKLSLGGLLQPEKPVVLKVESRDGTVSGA

[3] = molecular target: Angiopoietin-1 receptor (Homo sapiens) (UniProt Q02763); assay: Binding affinity to TIE2 (unknown origin) at 10 nM after 2 hrs by FRET assay
Sequence of Angiopoietin-1 receptor (Homo sapiens) (Q02763 whole entry): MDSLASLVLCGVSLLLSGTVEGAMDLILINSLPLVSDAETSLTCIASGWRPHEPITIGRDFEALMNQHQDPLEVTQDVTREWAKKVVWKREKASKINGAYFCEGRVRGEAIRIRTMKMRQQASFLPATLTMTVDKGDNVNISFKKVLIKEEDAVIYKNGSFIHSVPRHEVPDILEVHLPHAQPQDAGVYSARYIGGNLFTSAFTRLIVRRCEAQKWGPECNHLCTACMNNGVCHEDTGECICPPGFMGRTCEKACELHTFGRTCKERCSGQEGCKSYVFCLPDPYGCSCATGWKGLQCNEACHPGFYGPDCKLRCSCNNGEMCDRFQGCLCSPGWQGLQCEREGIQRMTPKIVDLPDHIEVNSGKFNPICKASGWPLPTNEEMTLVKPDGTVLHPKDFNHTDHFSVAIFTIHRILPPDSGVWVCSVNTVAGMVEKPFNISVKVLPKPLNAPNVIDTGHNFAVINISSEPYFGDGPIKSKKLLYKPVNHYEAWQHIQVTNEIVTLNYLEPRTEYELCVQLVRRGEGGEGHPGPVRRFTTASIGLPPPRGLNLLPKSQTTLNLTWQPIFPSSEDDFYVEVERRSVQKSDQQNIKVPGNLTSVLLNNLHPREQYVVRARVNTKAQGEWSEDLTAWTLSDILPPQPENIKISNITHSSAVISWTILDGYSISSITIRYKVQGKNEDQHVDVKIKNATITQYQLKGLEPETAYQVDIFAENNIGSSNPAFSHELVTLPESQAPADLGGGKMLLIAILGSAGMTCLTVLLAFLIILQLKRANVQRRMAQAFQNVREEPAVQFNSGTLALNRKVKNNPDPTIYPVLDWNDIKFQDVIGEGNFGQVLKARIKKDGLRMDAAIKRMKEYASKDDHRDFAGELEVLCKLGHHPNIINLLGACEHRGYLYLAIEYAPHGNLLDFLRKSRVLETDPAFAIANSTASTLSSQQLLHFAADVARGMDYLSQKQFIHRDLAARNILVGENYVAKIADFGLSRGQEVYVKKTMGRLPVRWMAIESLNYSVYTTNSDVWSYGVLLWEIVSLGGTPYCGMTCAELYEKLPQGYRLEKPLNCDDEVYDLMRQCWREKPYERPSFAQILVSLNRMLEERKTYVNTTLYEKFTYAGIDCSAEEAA

BaF3 [4] = assay: Antitumor activity against mouse BA/F3 cells expressing BCR-ABL T315I mutant allografted in SCID mouse assessed as inhibition of tumor growth at 5 to 10 mg/kg/day, po qd for 14 days; format: functional, organism-based
Method in brief: (§1)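 Ba/F3 cells stably expressing Bcr-Abl (wild type or mutant) were grown in RPMI 1640 with 10% FBS and no IL-3, then suspended in saline (2.5 × 10^7 cells/mL) and given as 0.2 mL s.c. in the right flank. Groups were randomised at 100−200 mm3. Once-daily oral gavage for 14 days in DMSO/Cremophor/ethanol/saline vehicle; reference imatinib 50 or 100 mg/kg/day. Volume L × W²/2 every 2 days; n = 10; t test versus vehicle.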

K562 [5] = assay: Antitumor activity against human K562 cells xenografted in mouse assessed as decrease in tumor recurrence at 5 to 10 mg/kg, po qd for 20 days; format: functional, organism-based
[6] = Volume of distribution at steady state in rat at 5 mg/kg, iv; format: ADME, organism-based; design: dose 5 mg/kg, route intravenous; conditions: in vivo, read-out: Vdss
Method in brief: (§2)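 Test compound given to rats as its bismesylate salt in a single dose, 5 mg/kg iv or 25 mg/kg by mouth. Plasma drug levels were monitored after dosing, and PK parameters including Vss were reported per route.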

[7] = molecular target: Tyrosine-protein kinase ABL1 (Homo sapiens, UniProt P00519, F317I); assay: Binding affinity to non phosphorylated ABL1 F317I mutant (unknown origin) after 1 hr
[8] = Cytotoxicity against mouse BA/F3 cells expressing BCR-ABL L248V mutant assessed as growth inhibition after 72 hrs by CCK-8 assay; conditions: BaF3, 72 h
[9] = Antitumor activity against mouse BA/F3 cells expressing BCR-ABL T315I mutant allografted in SCID mouse assessed as increase in median survival at 5 mg/kg/day, po qd for 10 days; format: functional, BaF3
Method in brief: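 Ba/F3 Bcr-Abl T315I cells stably carrying firefly luciferase, in saline, were injected i.v. into SCID nude mice (2 × 10^6 cells/0.1 mL). Imaging began 5−7 days later: i.p. D-luciferin, halothane anaesthesia, images after 5 min. Mice were randomised by signal and dosed by oral gavage once daily for 10 days (5, 10, 20 mg/kg/day; imatinib 100 mg/kg; vehicle). Luminescence was quantified; survival by Kaplan−Meier with log-rank test.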

Mus musculus = assay: Toxicity in human K562 cells xenografted mouse assessed as mortality; format: organism-based; conditions: in vivo
Method in brief: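 K562 cells suspended in normal saline (2.5 × 10^7 cells/mL), 0.2 mL injected subcutaneously into the right flank. Mice were randomised once mean tumour volume reached 100−200 mm3. Oral gavage once daily for 14 days, in 1% DMSO/22.5% Cremophor/7.5% ethanol/69% saline. Tumour volume (L × W²/2) and body weight taken every 2 days; recurrence followed 20 days after dosing stopped. n = 10/group; unpaired t test versus vehicle.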

[10] = Tmax in rat at 25 mg/kg, po; format: ADME, organism-based; design: dose 25 mg/kg, route oral; conditions: in vivo
Method in brief: (§3)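 Bismesylate salt given to rats as a single iv dose of 5 mg/kg or a single oral dose of 25 mg/kg. Plasma drug levels were followed over time to derive the PK parameters. The 12 h and 24 h plasma levels come from the oral 25 mg/kg dose.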

[11] = Cytotoxicity against mouse BA/F3 cells expressing BCR-ABL E255K mutant assessed as growth inhibition after 72 hrs by CCK-8 assay; conditions: BaF3, 72 h
[12] = Plasma concentration in rat after 12 hrs; format: ADME; method in brief: as §3
Rattus norvegicus = assay: Volume of distribution at steady state in rat at 25 mg/kg, po; format: ADME, organism-based; design: dose 25 mg/kg, route oral; conditions: in vivo; method in brief: as §2
cells = conditions: Mus musculus, BaF3, 72 h
[13] = Cytotoxicity against mouse BA/F3 cells expressing BCR-ABL M351T mutant assessed as growth inhibition after 72 hrs by CCK-8 assay; conditions: BaF3, 72 h
BaF3 [14] = assay: Antitumor activity against mouse BA/F3 cells expressing BCR-ABL E255K mutant allografted in po dosed SCID mouse assessed as reduction of hepatosplenomegaly administered qd for 14 days; format: functional, organism-based
[15] = Cytotoxicity against mouse BA/F3 cells assessed as growth inhibition after 72 hrs by CCK-8 assay; conditions: BaF3, 72 h
MOLT-4 = assay: Cytotoxicity against human MOLT4 cells […] assessed as growth inhibition after 72 hrs by CCK-8 assay; format: functional, cell-based; conditions: MOLT-4, 72 h
Method in brief: (§4)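 Log-phase human leukemia cells were seeded at about 3000 cells/well and treated 24 h later for 72 h. CCK-8 was then incubated with the cells for 3 h and read as OD450 − OD650. Viability was normalized to vehicle wells and cell-free blanks, and IC50 taken as the mean of three experiments.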

Cytochrome P450 1A2 = Cytochrome P450 1A2 (Homo sapiens, UniProt P05177); assay: Inhibition of human recombinant CYP1A2 at 30 uM after 30 mins; format: ADME; conditions: recombinant enzyme, 0.5 h
Sequence of Cytochrome P450 1A2 (P05177 whole entry): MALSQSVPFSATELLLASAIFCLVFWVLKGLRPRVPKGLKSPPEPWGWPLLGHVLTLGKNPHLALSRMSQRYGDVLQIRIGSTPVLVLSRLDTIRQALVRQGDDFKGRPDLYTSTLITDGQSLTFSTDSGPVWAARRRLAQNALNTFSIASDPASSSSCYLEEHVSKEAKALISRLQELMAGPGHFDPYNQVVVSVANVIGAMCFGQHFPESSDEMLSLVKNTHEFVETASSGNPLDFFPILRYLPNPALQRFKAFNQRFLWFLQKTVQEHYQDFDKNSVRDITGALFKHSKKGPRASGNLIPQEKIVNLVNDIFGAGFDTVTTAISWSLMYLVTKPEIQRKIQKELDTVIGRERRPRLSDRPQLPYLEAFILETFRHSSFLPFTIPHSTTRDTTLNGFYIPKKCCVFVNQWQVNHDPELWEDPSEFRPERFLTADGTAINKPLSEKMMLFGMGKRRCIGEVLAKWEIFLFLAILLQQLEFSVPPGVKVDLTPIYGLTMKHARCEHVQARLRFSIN

K562 [16] = assay: Antitumor activity against human K562 cells xenografted in mouse assessed as inhibition of tumor growth at 1 mg/kg, po qd for 14 days; format: functional; conditions: K562, 336 h, read-out: TGI
Method in brief: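 K562 cells in normal saline (2.5 × 10^7 cells/mL, 0.2 mL) injected subcutaneously into right flank; mice randomized when mean tumor volume reached 100−200 mm3. Dosing once daily by oral gavage for 14 consecutive days in 1% DMSO, 22.5% Cremophor, 7.5% ethanol, 69% saline. Tumor volume (L × W2/2) and body weight every 2 days; n = 10/group; unpaired Student's t test vs vehicle.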

[17] = Clearance in rat at 25 mg/kg, po; format: ADME, organism-based; design: dose 25 mg/kg, route oral; conditions: in vivo; method in brief: as §3
BaF3 [18] = assay: Antitumor activity against mouse BA/F3 cells expressing wild type BCR-ABL allografted in SCID mouse assessed as inhibition of tumor growth at 1 mg/kg/day, po qd for 14 days; format: functional, organism-based; method in brief: as §1
HL-60 = assay: Cytotoxicity against human HL60 cells […] assessed as growth inhibition after 72 hrs by CCK-8 assay; format: functional, cell-based; conditions: HL-60, 72 h; method in brief: as §4
[19] = AUC (0 to t) in rat at 25 mg/kg, po; format: ADME, organism-based; design: dose 25 mg/kg, route oral; conditions: plasma; method in brief: as §3
[20] = molecular target: Mast/stem cell growth factor receptor Kit (Homo sapiens) (UniProt P10721); assay: Binding affinity to KIT (unknown origin) at 10 nM after 2 hrs by FRET assay
Sequence of Mast/stem cell growth factor receptor Kit (Homo sapiens) (P10721 whole entry): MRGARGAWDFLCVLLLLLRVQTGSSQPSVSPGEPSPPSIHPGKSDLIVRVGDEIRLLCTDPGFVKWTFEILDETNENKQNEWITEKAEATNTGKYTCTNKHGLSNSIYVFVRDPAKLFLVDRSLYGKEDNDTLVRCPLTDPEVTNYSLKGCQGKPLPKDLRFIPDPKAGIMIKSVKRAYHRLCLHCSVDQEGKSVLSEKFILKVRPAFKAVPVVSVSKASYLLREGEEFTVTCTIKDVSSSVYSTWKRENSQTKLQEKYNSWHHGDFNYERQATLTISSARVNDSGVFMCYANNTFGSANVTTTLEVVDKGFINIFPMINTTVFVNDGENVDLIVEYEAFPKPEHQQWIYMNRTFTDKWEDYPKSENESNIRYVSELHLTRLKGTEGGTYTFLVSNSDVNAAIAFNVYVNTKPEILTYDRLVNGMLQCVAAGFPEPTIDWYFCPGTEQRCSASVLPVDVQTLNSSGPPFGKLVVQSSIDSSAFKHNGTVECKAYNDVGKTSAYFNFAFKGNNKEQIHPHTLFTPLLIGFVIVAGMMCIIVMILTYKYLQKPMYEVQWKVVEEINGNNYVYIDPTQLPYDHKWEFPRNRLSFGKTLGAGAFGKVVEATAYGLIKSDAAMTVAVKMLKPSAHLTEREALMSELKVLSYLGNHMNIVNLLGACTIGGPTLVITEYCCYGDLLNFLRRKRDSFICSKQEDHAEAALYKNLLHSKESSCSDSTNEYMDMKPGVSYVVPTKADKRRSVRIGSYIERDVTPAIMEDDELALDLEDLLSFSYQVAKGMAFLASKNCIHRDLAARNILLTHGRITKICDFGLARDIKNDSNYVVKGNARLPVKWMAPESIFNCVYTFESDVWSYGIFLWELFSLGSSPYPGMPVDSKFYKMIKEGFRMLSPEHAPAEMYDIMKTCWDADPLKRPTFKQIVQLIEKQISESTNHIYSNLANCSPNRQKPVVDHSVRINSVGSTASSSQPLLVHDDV

[21] = AUC (0 to t) in rat at 5 mg/kg, iv; format: ADME, organism-based; design: dose 5 mg/kg, route intravenous; conditions: plasma; method in brief: as §3
[22] = molecular target: Tyrosine-protein kinase ABL1 (Homo sapiens, UniProt P00519, Q252H); format: cell-based

With Cc1ccc(C(=O)Nc2ccc(CN3CCN(C)CC3)c(C(F)(F)F)c2)cc1C#Cc1cnc2[nH]ncc2c1 [OLVEREMBATINIB] the pKd [1] was 8.49, the pIC50 [2] was 8.59 and the “inhibition (INH)” value (Cytochrome P450 3A4) was “Not Active”. The Activity [3] was “inactive”, the TGI (BaF3 [4]) was “inactive” and the Activity (K562 [5]) was “Active”. For the same molecule, the Vd [6] was 13.7 L/kg, the pKd [7] was 8.74 and the pIC50 [8] was 8.14. For the same molecule, the Survival [9] was 23.7 days, the Activity (Mus musculus) was “Non-toxic” and the Tmax [10] was 4 h. For the same molecule, the pIC50 [11] was 8.46, the concentration at 12 h [12] was 270 nM and the Vdss (Rattus norvegicus) was 53.2 L/kg. The pIC50 (cells) was 8.22, the pIC50 [13] was 9.70 and the Activity (BaF3 [14]) was “Active”. For the same molecule, the pIC50 [15] was 6.77, the pIC50 (MOLT-4) was 7.58 and the “inhibition (INH)” value (Cytochrome P450 1A2) was “Not Active”. For the same molecule, the inhibition in vivo at 1 mg/kg (K562 [16]) was 68.3%, the CL/F [17] was 60 mL/min/kg and the TGI (BaF3 [18]) was “Active”. For the same molecule, the pIC50 (HL-60) was 6.46, the AUC(0-t) [19] was 6700 ng·h/mL and the Activity [20] was “inactive”. It also gave an AUC(0-t) [21] of 2740 ng·h/mL and a pIC50 [22] of 9.82.
